Data taken from ChEMBL document CHEMBL4152243, “Design, synthesis and biological activities of 2,3-dihydroquinazolin-4(1H)-one derivatives as TRPM2 inhibitors” (Eur J Med Chem, 2018).
Activity calls are given as the source filed them. The rule behind the calls is not given here.

What was measured:
Assay type in all cases: cell-based
[1] = molecular target: T1, Transient receptor potential cation channel subfamily M member 2 (Homo sapiens, UniProt O94759); experiment: Inhibition of human TRPM2 expressed in HEK293 cells assessed as reduction in ADPR-induced channel currents at 30 uM treated extracellularly after 60 secs by whole cell patch clamp electrophysiology method relative to control
Outline: (§1)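 Tetracycline-inducible HEK293 stably expressing human TRPM2 (1 µg/mL tetracycline), whole-cell patch clamp at room temperature. ECS (mM): 145 NaCl, 5.6 KCl, 2 MgCl2, 1.2 CaCl2, 10 HEPES, pH 7.2. ICS contained 500 µM ADPR (pH 7.3). Compound was added to ECS. Held at 0 mV with 500 ms ramps from -100 to 100 mV every 5 s. IC50 came from concentration–response curves; mean ± SEM from at least five cells.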

[2] = molecular target: T2, Transient receptor potential cation channel subfamily M member 8 (Homo sapiens, UniProt Q7Z2W7); experiment: Inhibition of human TRPM8 expressed in HEK293 cells assessed as reduction in menthol-induced channel currents at 30 uM treated intracellularly via pipette after 60 secs by whole cell patch clamp electrophysiology method
Outline: (§2)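 HEK293 were transiently transfected with human TRPM8 (pcDNA4/TO) plus GFP using Lipofectamine 2000 and recorded 24–48 h later by whole-cell patch clamp. TRPM8 was activated by 1 mM menthol in ECS. Compound at 30 µM was placed in ECS or ICS, with 0.1 mM 2-APB as reference inhibitor. Mean peak currents reported as mean ± SEM, n = 5.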
Target sequence in this assay (Q7Z2W7 whole entry, looked up): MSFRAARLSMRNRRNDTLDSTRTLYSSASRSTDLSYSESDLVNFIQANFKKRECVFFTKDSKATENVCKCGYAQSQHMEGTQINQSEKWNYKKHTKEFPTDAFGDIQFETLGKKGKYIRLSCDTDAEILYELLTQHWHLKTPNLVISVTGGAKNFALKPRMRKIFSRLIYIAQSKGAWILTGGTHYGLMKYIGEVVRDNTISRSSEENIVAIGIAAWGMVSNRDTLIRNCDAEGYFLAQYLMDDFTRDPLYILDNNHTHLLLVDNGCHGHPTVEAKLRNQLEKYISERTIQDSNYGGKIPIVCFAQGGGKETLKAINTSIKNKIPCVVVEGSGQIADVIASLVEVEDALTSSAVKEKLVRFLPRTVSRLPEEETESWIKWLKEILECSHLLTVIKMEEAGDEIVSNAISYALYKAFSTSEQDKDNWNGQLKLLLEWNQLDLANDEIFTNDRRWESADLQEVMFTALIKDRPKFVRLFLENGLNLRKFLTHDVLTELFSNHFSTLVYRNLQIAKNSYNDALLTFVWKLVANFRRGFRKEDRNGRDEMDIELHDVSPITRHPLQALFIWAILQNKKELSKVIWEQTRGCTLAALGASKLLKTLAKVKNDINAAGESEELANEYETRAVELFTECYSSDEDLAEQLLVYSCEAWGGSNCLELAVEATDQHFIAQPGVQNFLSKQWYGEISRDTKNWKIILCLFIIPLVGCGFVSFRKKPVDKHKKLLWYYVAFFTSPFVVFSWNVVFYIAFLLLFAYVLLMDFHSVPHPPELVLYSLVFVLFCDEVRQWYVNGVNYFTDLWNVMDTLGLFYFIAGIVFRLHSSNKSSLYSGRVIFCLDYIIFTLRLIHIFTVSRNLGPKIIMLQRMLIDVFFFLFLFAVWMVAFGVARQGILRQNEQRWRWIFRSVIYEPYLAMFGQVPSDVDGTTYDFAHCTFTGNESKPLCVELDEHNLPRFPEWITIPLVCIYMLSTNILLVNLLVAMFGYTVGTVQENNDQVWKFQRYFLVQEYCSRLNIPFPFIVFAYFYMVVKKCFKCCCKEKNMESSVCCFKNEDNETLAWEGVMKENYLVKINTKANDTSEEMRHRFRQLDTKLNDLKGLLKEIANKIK

[3] = molecular target: T1, Transient receptor potential cation channel subfamily M member 2; experiment: Inhibition of human TRPM2 expressed in HEK293 cells assessed as reduction in ADPR-induced channel currents at 3 uM treated extracellularly after 60 secs by whole cell patch clamp electrophysiology method relative to control; outline: as §1
[4] = molecular target: T1, Transient receptor potential cation channel subfamily M member 2; experiment: Inhibition of human TRPM2 expressed in HEK293 cells assessed as reduction in ADPR-induced channel currents treated extracellularly after 60 secs by whole cell patch clamp electrophysiology method; outline: as §1
[5] = molecular target: T2, Transient receptor potential cation channel subfamily M member 8; experiment: Inhibition of human TRPM8 expressed in HEK293 cells assessed as reduction in menthol-induced channel currents at 30 uM treated extracellularly after 60 secs by whole cell patch clamp electrophysiology method relative to control; outline: as §2
Target sequence in this assay (Q7Z2W7 whole entry, looked up): as above

[6] = tested on: Transient receptor potential cation channel subfamily M member 2 (Homo sapiens), O94759 [H995A]; experiment: Inhibition of human TRPM2 H995A mutant expressed in HEK293 cells assessed as reduction in ADPR-induced channel currents at 30 uM treated extracellularly after 50 to 200 secs by whole cell patch clamp electrophysiology method
[7] = tested on: Transient receptor potential cation channel subfamily M member 2 (Homo sapiens), O94759 [D964A]; experiment: Inhibition of human TRPM2 D964A mutant expressed in HEK293 cells assessed as reduction in ADPR-induced channel currents at 30 uM treated extracellularly after 50 to 200 secs by whole cell patch clamp electrophysiology method relative to control
[8] = molecular target: T1, Transient receptor potential cation channel subfamily M member 2; experiment: Inhibition of human TRPM2 expressed in HEK293 cells assessed as reduction in H2O2-induced intracellular calcium flux at 30 uM after 30 mins by Fluo3-AM dye based fluorescence imaging assay
[9] = molecular target: T2, Transient receptor potential cation channel subfamily M member 8; experiment: Inhibition of human TRPM8 expressed in HEK293 cells assessed as reduction in H2O2-induced intracellular calcium flux after 30 mins by Fluo4-AM dye based fluorescence assay
Target sequence in this assay (Q7Z2W7 whole entry): as the sequence (Q7Z2W7 whole entry, looked up) above

T1 sequence (O94759 whole entry): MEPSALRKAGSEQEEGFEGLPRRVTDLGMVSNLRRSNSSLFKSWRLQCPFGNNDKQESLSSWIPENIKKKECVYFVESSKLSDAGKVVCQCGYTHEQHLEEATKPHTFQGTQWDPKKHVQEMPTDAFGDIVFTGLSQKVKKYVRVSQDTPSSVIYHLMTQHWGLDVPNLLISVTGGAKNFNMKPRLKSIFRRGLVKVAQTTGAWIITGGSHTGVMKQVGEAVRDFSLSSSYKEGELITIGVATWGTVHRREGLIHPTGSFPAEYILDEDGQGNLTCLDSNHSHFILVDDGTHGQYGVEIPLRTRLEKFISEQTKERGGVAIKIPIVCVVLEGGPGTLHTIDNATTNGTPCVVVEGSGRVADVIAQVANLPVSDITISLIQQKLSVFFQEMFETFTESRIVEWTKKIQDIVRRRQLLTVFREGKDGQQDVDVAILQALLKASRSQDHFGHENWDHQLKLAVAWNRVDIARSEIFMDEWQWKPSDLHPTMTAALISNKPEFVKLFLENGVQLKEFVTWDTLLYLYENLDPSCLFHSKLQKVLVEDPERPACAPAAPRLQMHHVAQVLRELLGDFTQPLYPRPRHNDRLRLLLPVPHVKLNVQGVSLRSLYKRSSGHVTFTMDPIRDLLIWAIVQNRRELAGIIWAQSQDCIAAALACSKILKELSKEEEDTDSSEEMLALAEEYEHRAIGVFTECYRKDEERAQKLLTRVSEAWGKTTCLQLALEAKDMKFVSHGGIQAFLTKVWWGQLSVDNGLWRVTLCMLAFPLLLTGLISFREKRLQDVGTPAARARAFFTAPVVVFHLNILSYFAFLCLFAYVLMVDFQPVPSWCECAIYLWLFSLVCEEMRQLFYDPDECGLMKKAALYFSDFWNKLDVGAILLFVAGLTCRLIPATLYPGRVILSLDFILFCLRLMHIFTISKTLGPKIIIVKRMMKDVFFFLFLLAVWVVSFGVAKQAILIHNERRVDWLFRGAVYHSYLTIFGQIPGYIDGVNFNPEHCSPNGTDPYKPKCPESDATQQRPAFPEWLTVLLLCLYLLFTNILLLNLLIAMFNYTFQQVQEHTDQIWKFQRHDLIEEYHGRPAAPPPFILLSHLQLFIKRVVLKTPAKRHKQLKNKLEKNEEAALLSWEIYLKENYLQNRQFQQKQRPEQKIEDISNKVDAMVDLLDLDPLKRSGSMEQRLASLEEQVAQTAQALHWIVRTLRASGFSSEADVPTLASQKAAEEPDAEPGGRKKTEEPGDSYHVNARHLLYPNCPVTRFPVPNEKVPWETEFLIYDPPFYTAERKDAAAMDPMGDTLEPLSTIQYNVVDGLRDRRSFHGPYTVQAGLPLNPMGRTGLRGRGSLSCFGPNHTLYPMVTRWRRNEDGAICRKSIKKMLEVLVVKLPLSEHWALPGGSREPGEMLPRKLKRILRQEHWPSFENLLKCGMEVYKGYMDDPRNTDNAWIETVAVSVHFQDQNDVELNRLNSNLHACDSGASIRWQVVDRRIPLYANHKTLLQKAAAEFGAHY
Sequence of Transient receptor potential cation channel subfamily M member 2 (Homo sapiens), O94759 [H995A] (O94759 whole entry H995A): as the sequence (O94759 whole entry) above, with H995A counted along it
Sequence of Transient receptor potential cation channel subfamily M member 2 (Homo sapiens), O94759 [D964A] (O94759 whole entry D964A): as the sequence (O94759 whole entry) above, with D964A counted along it

Row | inhibition [1] | inhibition [8] | further results | SMILES
1 | 90.2% | – | inhibition [2]: Active; inhibition [3]: 46.4%; IC50 [4]: 5.1 µM; inhibition [5]: 27% | Cc1cc(Cl)cc2c1NC(c1c[nH]nc1-c1ccccc1)NC2=O (stereo not drawn)
2 | – | – | inhibition [4]: Dose-dependent effect; inhibition [6]: inactive; inhibition [7]: Active | Nc1ncnc2c1ncn2[C@@H]1O[C@H](COP(=O)(O)O)[C@@H](O)[C@H]1O
3 | – | Active | – | O=C1NC(c2c[nH]nc2-c2ccccc2)Nc2cc(Br)ccc21 (stereo not drawn)
4 | 39.2% | – | – | Cc1cccc2c1NC(c1c[nH]nc1-c1ccccc1)NC2=O (stereo not drawn)
5 | 34.8% | – | – | O=C1NC(c2c[nH]nc2-c2ccccc2)Nc2ccc(F)cc21 (stereo not drawn)
6 | – | Active | – | O=C1NC(c2c[nH]nc2-c2ccccc2)Nc2c1cccc2[N+](=O)[O-] (stereo not drawn)
7 | 10.3% | – | – | Cc1cc(Cl)cc2c1NC(c1c[nH]nc1-c1ccc(Cl)cc1)NC2=O (stereo not drawn)
8 | – | Active | – | O=C1NC(c2c[nH]nc2-c2ccccc2)Nc2c(Br)cc(Br)cc21 (stereo not drawn)
9 | – | Active | – | Cc1cc(I)cc2c1NC(c1c[nH]nc1-c1ccccc1)NC2=O (stereo not drawn)
10 | – | Active | – | Cc1cc(C)c2nc(-c3c[nH]nc3-c3ccccc3)[nH]c(=O)c2c1
11 | – | Active | – | O=C1NC(c2c[nH]nc2-c2ccccc2)Nc2c(Cl)cc(Cl)cc21 (stereo not drawn)
12 | – | – | inhibition [3]: 19.9% | O=C1NC(c2c[nH]nc2-c2cccc3ccccc23)Nc2c(I)cc(Cl)cc21 (stereo not drawn)
13 | Active | – | – | Cc1cc(Cl)cc2c1N[C@@H](c1c[nH]nc1-c1ccccc1)NC2=O
14 | 17.9% | – | – | Cc1cc(Cl)cc2c1NC(c1c[nH]nc1-c1ccccc1Br)NC2=O (stereo not drawn)
15 | 92.8% | – | inhibition [2]: Active; inhibition [3]: 50.1%; IC50 [4]: 4.6 µM; inhibition [5]: 19% | Cc1cc(Br)cc2c1NC(c1c[nH]nc1-c1ccccc1)NC2=O (stereo not drawn)
16 | 16.9% | – | – | Cc1cc(Cl)cc2c1NC(c1cn[nH]c1)NC2=O (stereo not drawn)
17 | – | Active | – | O=C1NC(c2cncn2Cc2ccc(Cl)cc2)Nc2ccccc21 (stereo not drawn)
18 | Active | – | – | Cc1cc(Cl)cc2c1N[C@H](c1c[nH]nc1-c1ccccc1)NC2=O
19 | – | Active | – | O=C1NC(c2c[nH]nc2-c2ccccc2)Nc2c(Br)cc(F)cc21 (stereo not drawn)
20 | – | – | inhibition [3]: 42.1% | Cc1cc(Br)cc2c1NC(c1c[nH]nc1-c1ccc([N+](=O)[O-])cc1)NC2=O (stereo not drawn)
21 | 89.1% | – | IC50 [9]: 3.9 µM; inhibition [3]: 75.9%; IC50 [4]: 0.32 µM | CCCCCc1ccc(/C=C/C(=O)Nc2ccccc2C(=O)O)cc1
22 | 60.5% | – | – | Cc1cc(C)c2c(c1)C(=O)NC(c1c[nH]nc1-c1ccccc1)N2 (stereo not drawn)
23 | 89.4% | – | inhibition [3]: 39.6% | O=C1NC(c2c[nH]nc2-c2ccccc2)Nc2c(I)cc(Cl)cc21 (stereo not drawn)
24 | – | Active | – | O=C1NC(c2c[nH]nc2-c2ccc(Cl)cc2)Nc2ccccc21 (stereo not drawn)
